According to ChEMBL document CHEMBL2046403, “Biochemical and pharmacological evaluation of 4-hydroxychromen-2-ones bearing polar C-3 substituents as anticoagulants” (Eur J Med Chem, 2012):

Assays:
Rattus norvegicus [1] = assay: Hepatotoxicity in Wistar albino rat assessed as change in serum protein level at 0.5 mg/kg, ip measured after 24 hrs; assay type: toxicity, organism-based; set-up: dose 0.5 mg/kg, route intraperitoneal; conditions: in vivo
Rattus norvegicus [2] = assay: Hepatotoxicity in Wistar albino rat assessed as change in serum ALP level at 0.5 mg/kg, ip measured after 24 hrs; assay type: toxicity, organism-based; set-up: dose 0.5 mg/kg, route intraperitoneal; conditions: in vivo
Plasma [3] = assay: Anticoagulant activity in Wistar albino rat plasma assessed as fibrinogen level; assay type: functional
Summary of the method: (§1)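 Adult albino Wistar rats (2.5 months old, 220–250 g), three per compound and control. […] Fibrin time and fibrinogen were determined on plasma. Fibrinogen was quantified by biuret method at 540 nm. At least three measurements, reported with standard deviation.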

Rattus norvegicus [4] = assay: Toxicity in Wistar albino rat assessed as lethal dose at 0.5 mg/kg/day, ip administered for 5 days; assay type: organism-based; set-up: route intraperitoneal; conditions: in vivo, 120 h
Plasma [5] = assay: Anticoagulant activity in Wistar albino rat plasma assessed as fibrin time; assay type: functional; summary of the method: as §1
Rattus norvegicus [6] = assay: Hepatotoxicity in Wistar albino rat assessed as change in serum AST level at 0.5 mg/kg, ip measured after 24 hrs; assay type: toxicity, organism-based; set-up: dose 0.5 mg/kg, route intraperitoneal; conditions: in vivo
Plasma [7] = assay: Anticoagulant activity in Wistar albino rat plasma assessed as prothrombin time at 0.1 mg/kg, ip; assay type: functional; conditions: route intraperitoneal
Summary of the method: (§2)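 Adult Wistar rats (2.5 months, 220–250 g), three per compound and control, were given a single i.p. dose of 0.1 or 0.5 mg/kg in ethanol solution and sacrificed 24 h later. […] Plasma prothrombin time was measured by Quick method and reported in seconds and as INR, from at least three measurements.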

Rattus norvegicus [8] = assay: Hepatotoxicity in Wistar albino rat assessed as change in serum iron level at 0.5 mg/kg, ip measured after 24 hrs; assay type: toxicity, organism-based; set-up: dose 0.5 mg/kg, route intraperitoneal; conditions: in vivo
Rattus norvegicus [9] = assay: Hepatotoxicity in Wistar albino rat assessed as change in serum gamma-GT level at 0.5 mg/kg, ip measured after 24 hrs; assay type: toxicity, organism-based; set-up: dose 0.5 mg/kg, route intraperitoneal; conditions: in vivo
Rattus norvegicus [10] = assay: Hepatotoxicity in Wistar albino rat assessed as change in serum albumin level at 0.5 mg/kg, ip measured after 24 hrs; assay type: toxicity, organism-based; set-up: dose 0.5 mg/kg, route intraperitoneal; conditions: in vivo
Plasma [11] = assay: Anticoagulant activity in human plasma assessed as prothrombin time at 1 mg/ml; assay type: functional
Summary of the method: (§3)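 Frozen human plasma (blood type A+) was used. Compounds were prepared at 1 mg/mL in a vehicle of 96% EtOH, 0.9% NaCl, 20% glycerol and phosphate buffer pH 7. Prothrombin time was measured by Quick method and reported in seconds and as INR, with SD from at least three measurements.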

Rattus norvegicus [12] = assay: Hepatotoxicity in Wistar albino rat assessed as change in serum bilirubin level at 0.5 mg/kg, ip measured after 24 hrs; assay type: toxicity, organism-based; set-up: dose 0.5 mg/kg, route intraperitoneal; conditions: in vivo
Rattus norvegicus [13] = assay: Hepatotoxicity in Wistar albino rat assessed as change in serum ALT level at 0.5 mg/kg, ip measured after 24 hrs; assay type: toxicity, organism-based; set-up: dose 0.5 mg/kg, route intraperitoneal; conditions: in vivo
Plasma [14] = assay: Anticoagulant activity in Wistar albino rat plasma assessed as fibrinogen level at 0.5 mg/kg/day, ip administered for 5 days; assay type: functional; conditions: route intraperitoneal
Summary of the method: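 Wistar rats (220–250 g), three per group, got one i.p. dose of 0.5 mg/kg per day for five days and were sacrificed on day six. […] Plasma fibrinogen was measured by biuret method at 540 nm.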

Plasma [15] = assay: Anticoagulant activity in Wistar albino rat plasma assessed as prothrombin time at 0.5 mg/kg, ip relative to warfarin; assay type: functional; conditions: route intraperitoneal
Summary of the method: (§4)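 Rats (Wistar, 220–250 g, n=3 per group) were dosed i.p. with 0.5 mg/kg compound in ethanol solution. Prothrombin time was measured in plasma by Quick method and expressed as fold of the matching control value. […] Groups were compared by one-way ANOVA with Dunnett T3 or Bonferroni post-hoc tests.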

Rattus norvegicus [16] = assay: Hepatotoxicity in Wistar albino rat assessed as change in serum ALT level at 0.5 mg/kg/day, ip administered for 5 days measured after second compound dose; conditions: in vivo, 120 h
Rattus norvegicus [17] = assay: Drug metabolism in Wistar albino rat assessed as coumarin-7-glucuronide level in urine at 1 mg/kg, ip measured after 72 hrs by GC/MS analysis; conditions: in vivo
Plasma [18] = assay: Anticoagulant activity in Wistar albino rat plasma assessed as prothrombin time at 0.5 mg/kg/day, ip administered for 5 days measured after second dose; assay type: functional; conditions: route intraperitoneal
Summary of the method: (§5)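 Wistar rats, three per group, were dosed i.p. at 0.5 mg/kg per day over five days in ethanol solution and sacrificed on day six. Plasma prothrombin time was measured by Quick method after the second 0.5 mg/kg administration, reported in seconds and INR. Where animals were dosed more than once, PTs were averaged.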

Rattus norvegicus [19] = assay: Hepatotoxicity in Wistar albino rat assessed as change in serum gamma-GT level at 0.5 mg/kg, ip administered for 5 days measured after second compound dose; assay type: toxicity, organism-based; set-up: dose 0.5 mg/kg, route intraperitoneal; conditions: in vivo, 120 h
Rattus norvegicus [20] = assay: Hepatotoxicity in Wistar albino rat assessed as change in serum AST level at 0.5 mg/kg, ip measured after 24 hrs relative to untreated control; assay type: toxicity, organism-based; set-up: dose 0.5 mg/kg, route intraperitoneal; conditions: in vivo
Summary of the method: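 Serum AST was measured 24 h after a single 0.5 mg/kg i.p. dose (ethanol solution) in Wistar rats, three per group, by IFCC UV kinetic method at 340 nm. Activity was expressed as fold of the negative (96% ethanol) control, and compared by one-way ANOVA with post-hoc tests.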

Rattus norvegicus [21] = assay: Drug metabolism in Wistar albino rat assessed as 7-hydroxycoumarin level in urine at 1 mg/kg, ip measured after 72 hrs by GC/MS analysis; conditions: in vivo
Plasma [22] = assay: Anticoagulant activity in Wistar albino rat plasma assessed as prothrombin time at 0.5 mg/kg, ip; assay type: functional; conditions: route intraperitoneal
Summary of the method: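 Adult Wistar rats (2.5 months, 220–250 g), three per compound and control, were given a single i.p. dose of 0.1 or 0.5 mg/kg in ethanol solution and sacrificed 24 h later. Plasma prothrombin time was measured by Quick method and reported in seconds and as INR, from at least three measurements.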

Rattus norvegicus [23] = assay: Anticoagulant activity in Wistar rats in vivo assessed as prothrombin time
Rattus norvegicus [24] = assay: Hepatotoxicity in Wistar albino rat assessed as change in serum iron level at 0.5 mg/kg/day, ip administered for 5 days measured after second compound dose; assay type: toxicity, organism-based; set-up: route intraperitoneal; conditions: in vivo, 120 h
Rattus norvegicus [25] = assay: Hepatotoxicity in Wistar albino rat assessed as change in serum AST level at 0.5 mg/kg/day, ip administered for 5 days measured after second compound dose; conditions: in vivo, 120 h
Plasma [26] = assay: Anticoagulant activity in Wistar albino rat plasma assessed as prothrombin time at 0.5 mg/kg, ip relative to untreated control; assay type: functional; conditions: route intraperitoneal; summary of the method: as §4
Plasma [27] = assay: Anticoagulant activity in human plasma assessed as international normalized ratio at 1 mg/ml; assay type: functional; summary of the method: as §3
Plasma [28] = assay: Anticoagulant activity in Wistar albino rat plasma assessed as international normalized ratio at 0.5 mg/kg, ip; assay type: functional; conditions: route intraperitoneal; summary of the method: as §2
Plasma [29] = assay: Anticoagulant activity in Wistar albino rat plasma assessed as international normalized ratio at 0.1 mg/kg, ip; assay type: functional; conditions: route intraperitoneal; summary of the method: as §2
Plasma [30] = assay: Anticoagulant activity in Wistar albino rat plasma assessed as international normalized ratio at 0.5 mg/kg/day, ip administered for 5 days measured after second dose; assay type: functional; conditions: route intraperitoneal; summary of the method: as §5
[31] = biological target: VKORC1 (Rattus norvegicus); assay: Inhibition of VKORC1

CC(=O)CC(c1ccccc1)c1c(O)c2ccccc2oc1=O (stereo unspecified) [WARFARIN]
Activity (Rattus norvegicus [1]): 59.4 g/L | Activity (Rattus norvegicus [2]): 170 U/L | Activity (Plasma [3]): 1.9 g/L | Activity (Rattus norvegicus [4]): Toxic | Time (Plasma [5]): 33.4 s | Activity (Rattus norvegicus [6]): 277.3 U/L | PT (Plasma [7]): 10.3 s | Activity (Rattus norvegicus [8]): 22.3 µmol/L | Activity (Rattus norvegicus [9]): 3.4 U/L | Activity (Rattus norvegicus [10]): 34.5 g/L | PT (Plasma [11]): 18.5 s | Activity (Rattus norvegicus [12]): 1.3 µmol/L | Activity (Rattus norvegicus [13]): 51.5 U/L

Cc1cccc(Nc2nc(-c3c(O)c4ccccc4oc3=O)cs2)c1
Activity (Rattus norvegicus [1]): 66.2 g/L | Activity (Plasma [14]): 1.2 g/L | Activity (Rattus norvegicus [2]): 172 U/L | Activity (Plasma [15]): 79.51% | Activity (Plasma [3]): 2 g/L | Time (Plasma [5]): 27.6 s | ALT (Rattus norvegicus [16]): 62.4 U/L | Activity (Rattus norvegicus [6]): 284.6 U/L | PT (Plasma [7]): 9.6 s | Drug metabolism (Rattus norvegicus [17]): Active | PT (Plasma [18]): 28.1 s | Activity (Rattus norvegicus [19]): 3 U/L | Activity (Rattus norvegicus [8]): 28.4 µmol/L | Activity (Rattus norvegicus [9]): 2.2 U/L | fold change (FC) (Rattus norvegicus [20]): 1.68 | Activity (Rattus norvegicus [10]): 41.9 g/L | PT (Plasma [11]): 25 s | Drug metabolism (Rattus norvegicus [21]): Active | PT (Plasma [22]): 9.7 s | Activity (Rattus norvegicus [12]): 1.8 µmol/L | IC50 (Rattus norvegicus [23]): 69.2 µM | Activity (Rattus norvegicus [13]): 67.3 U/L | Activity (Rattus norvegicus [24]): 17.3 µmol/L | AST (Rattus norvegicus [25]): 175.5 U/L

O=c1oc2ccccc2c(O)c1-c1csc(Nc2cccc([N+](=O)[O-])c2)n1
Activity (Rattus norvegicus [1]): 64.2 g/L | Activity (Plasma [14]): 1.74 g/L | Activity (Rattus norvegicus [2]): 225 U/L | fold change (FC) (Plasma [15]): 1.18 | Activity (Plasma [3]): 0.6 g/L | Time (Plasma [5]): >500 s | ALT (Rattus norvegicus [16]): 65.1 U/L | Activity (Rattus norvegicus [6]): 294.6 U/L | PT (Plasma [7]): 9.6 s | Drug metabolism (Rattus norvegicus [17]): Active | PT (Plasma [18]): 28.1 s | Activity (Rattus norvegicus [19]): 2.6 U/L | Activity (Rattus norvegicus [8]): 29.7 µmol/L | fold change (FC) (Plasma [26]): 1.48 | Activity (Rattus norvegicus [9]): 2.8 U/L | fold change (FC) (Rattus norvegicus [20]): 1.74 | Activity (Rattus norvegicus [10]): 39.7 g/L | PT (Plasma [11]): 24.4 s | Drug metabolism (Rattus norvegicus [21]): Active | PT (Plasma [22]): 14.4 s | Activity (Rattus norvegicus [12]): 2.2 µmol/L | IC50 (Rattus norvegicus [23]): 741 µM | Activity (Rattus norvegicus [13]): 52.4 U/L | Activity (Rattus norvegicus [24]): 17.3 µmol/L | AST (Rattus norvegicus [25]): 210.7 U/L

O=c1oc2ccccc2c(O)c1-c1csc(Nc2ccc(S(=O)(=O)O)cc2)n1
Activity (Rattus norvegicus [1]): 64.9 g/L | Ratio (Plasma [27]): 2.6 | Activity (Plasma [14]): 0.9 g/L | Activity (Rattus norvegicus [2]): 164 U/L | fold change (FC) (Plasma [15]): 1.18 | Time (Plasma [5]): >500 s | ALT (Rattus norvegicus [16]): 63 U/L | Ratio (Plasma [28]): 0.84 | Ratio (Plasma [29]): 0.82 | Activity (Rattus norvegicus [6]): 269.7 U/L | PT (Plasma [7]): 10.4 s | Drug metabolism (Rattus norvegicus [17]): Active | PT (Plasma [18]): 28.6 s | Activity (Rattus norvegicus [19]): 2.2 U/L | Activity (Rattus norvegicus [8]): 19.3 µmol/L | fold change (FC) (Plasma [26]): 1.27 | Ratio (Plasma [30]): 1.38 | Activity (Rattus norvegicus [9]): 2.4 U/L | fold change (FC) (Rattus norvegicus [20]): 1.59 | Activity (Rattus norvegicus [10]): 40.8 g/L | PT (Plasma [11]): 26.5 s | Drug metabolism (Rattus norvegicus [21]): Active | PT (Plasma [22]): 12.4 s | Activity (Rattus norvegicus [12]): 1.6 µmol/L | IC50 (Rattus norvegicus [23]): 141 µM | Activity (Rattus norvegicus [13]): 58.4 U/L | Activity (Rattus norvegicus [24]): 19 µmol/L | AST (Rattus norvegicus [25]): 207.5 U/L | Ki [31]: 44.8 µM

CCOC(=O)C(C(=O)OCC)=C(C)c1c(O)c2ccccc2oc1=O
Activity (Rattus norvegicus [1]): 67.2 g/L | Ratio (Plasma [27]): 1.99 | Activity (Plasma [14]): 1.6 g/L | Activity (Rattus norvegicus [2]): 513 U/L | Activity (Plasma [15]): 86.06% | Activity (Plasma [3]): 5.1 g/L | Time (Plasma [5]): 51.3 s | ALT (Rattus norvegicus [16]): 55.5 U/L | Ratio (Plasma [28]): 0.13 | Ratio (Plasma [29]): 0.13 | Activity (Rattus norvegicus [6]): 238.3 U/L | PT (Plasma [7]): 10.3 s | Drug metabolism (Rattus norvegicus [17]): Active | PT (Plasma [18]): 30 s | Activity (Rattus norvegicus [19]): 2.3 U/L | Activity (Rattus norvegicus [8]): 28.4 µmol/L | fold change (FC) (Plasma [26]): 1.08 | Ratio (Plasma [30]): 0.13 | Activity (Rattus norvegicus [9]): 3.1 U/L | fold change (FC) (Rattus norvegicus [20]): 1.41 | Activity (Rattus norvegicus [10]): 35.2 g/L | PT (Plasma [11]): 23 s | Drug metabolism (Rattus norvegicus [21]): Active | PT (Plasma [22]): 10.5 s | Activity (Rattus norvegicus [12]): 2 µmol/L | IC50 (Rattus norvegicus [23]): 141 µM | Activity (Rattus norvegicus [13]): 71.8 U/L | Activity (Rattus norvegicus [24]): 17.7 µmol/L | AST (Rattus norvegicus [25]): 209.9 U/L | Ki [31]: 68.9 µM
